RBBP9 inhibitor: blocks human serine hydrolase RBBP9; O75884; recombinant RBBP9, FP-Rh probe fluorescence polarization; inhibition, % at 7.94 µM; 220,000 compounds, 0.2% hits; AID 1515;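 active = inhibition above the campaign mean of all tested compounds plus 3 SD, cut at about 14% in these data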;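 note: plate controls were DMSO wells with RBBP9 for no effect and wells lacking RBBP9 protein for full effect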
Target sequence (O75884 whole entry, looked up): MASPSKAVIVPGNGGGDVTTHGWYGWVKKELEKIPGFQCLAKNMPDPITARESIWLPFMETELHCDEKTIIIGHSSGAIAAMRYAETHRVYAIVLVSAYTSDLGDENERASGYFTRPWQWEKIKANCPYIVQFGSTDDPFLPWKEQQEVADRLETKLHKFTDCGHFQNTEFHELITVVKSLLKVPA
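Test system – recombinant human RBBP9 · Input – RBBP9 2.5 µM in dispensing solution, pre-mixing · Medium – Tris buffer pH 8.0, NaCl, Pluronic · Schedule – preincubation 30 min plus labeling 45 min at 25 °C · Measured by – fluorescence polarization · Measure – % inhibition · Controls – DMSO and no-protein wells · Replicates – one well per compound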
TCR-CD3 inh: inhibitors of human TCR-CD3 interaction | TAMRA-labeled TCR probe fluorescence, biochemical | inhibition, % at 9.4 µM | AID 651800 | 360,000 compounds, 0.37% hits; in the data active = inhibition above about 19%;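 note: recombinant mutant TCR 2C K166C tagged with TAMRA read by polarization; 0% = receptor in buffer alone and 100% = receptor with positive control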
MLLE-PAM2 inh: inhibitors of microRNA-mediated deadenylation, human PABP1 MLLE binding. 360,000 compounds, 0.36% hits. inhibition, % at 20 µM. GST-MLLE / FITC-PAM2 fluorescence polarization. AID 588489; in the data active = inhibition above about 35%, passing the limit was not always enough;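 note: plate controls were DMSO wells with GST-MLLE for no effect and wells lacking GST-MLLE protein for full effect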
PABP FP inh: PABP-poly(A) binding inhibition | calls only at 35 µM | AID 2014 | PABP-poly(A) RNA binding, fluorescence polarization | 290,000 compounds, 1% hits;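 note: calls also rest on retests at 20 µM and on dose response follow-up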
eIF4H FP inh: inhibitors of RNA binding by human eIF4H; Q15056; eIF4H fluorescence polarization binding assay; inhibition, % at 35 µM; 290,000 compounds, 0.94% hits;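 note: calls also rest on retests at 20 µM and on dose response follow-up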
* = called active by the depositor; i = inactive; ? = inconclusive; . = not tested or not shown; + = active, no number. This is a sample that favours compounds with a hit; in the whole collection about 1.6% have one here. Unless noted, the rule behind the calls is not given here.

SMILES	RBBP9 inhibitor	TCR-CD3 inh	MLLE-PAM2 inh	PABP FP inh	eIF4H FP inh
Cc1ccc(NC(=O)CN2C(=O)S/C(=C\c3ccc(-c4cccc(C(=O)O)c4C)o3)C2=O)cc1C	1	-5	2	i	68*
Cc1c(C)c2ccc(OC(C)C(=O)N[C@@H](Cc3c[nH]c4ccccc34)C(=O)O)c(C)c2oc1=O (stereo not given in full)	.	-2	0	i	-5
Nc1[nH]c(C(=O)c2ccccc2)c(-c2cccc(C(F)(F)F)c2)c1C(=O)NCCc1c[nH]c2ccccc12	.	-2	.	.	.
Cc1ccc(C)c(/C(O)=C2/C(=O)C(=O)N(CCN3CCOCC3)C2c2ccco2)c1 (stereo not given)	5	10	12	i	55*
O=c1[nH]c(Cc2ccc(F)cc2)nc2scc(-c3ccc(F)cc3)c12	-8	-5	22	i	-5
O=C(N/N=C\c1c(O)ccc2ccccc12)c1cncc(Br)c1	.	1	182	?	?
O=C1NC(=S)S/C1=C\c1ccc(SCc2ccco2)o1	7	.	3	i	95
CCCCn1c(NC(=O)c2ccc(Br)o2)c(S(=O)(=O)c2ccccc2)c2nc3ccccc3nc21	-3	5	-1	+	56*
C[C@]12Cc3ccccc3C1CC1=N[C@@H](c3ccccn3)O[C@@]13C[C@@H]2C(=O)N3C1CCN(Cc2ccccc2)CC1 (stereo not given in full)	.	2	.	.	.
Cc1ccc(SCC(=O)Nc2ccc(-c3nnc(-c4ccco4)o3)cc2)cc1	-5	5	9	+	58*
COC(=O)c1ccccc1NC(=O)CC(=O)Nc1ccccc1C(=O)OC	.	4	-6	i	-13
COC(=O)C1=C(C)N(Cc2ccc(C(F)(F)F)cc2)C(=NCc2ccc(OC)cc2)NC1c1ccccc1 (stereo not given)	.	-1	.	.	.
Cc1c(C(=O)O)cccc1-c1ccc(/C=C2/NC(=O)N(c3ccccc3)C2=O)o1	-7	-3	6	i	9
N#Cc1c(=O)c2nc(NCc3ccccc3)ncc2n2ccccc12	11	15	10	+	84*
COC(=O)C1=C(C)N(C)C(=NCC2CC2)NC1c1cccc(Cl)c1 (stereo not given)	.	1	.	.	.
COc1ccc(C(=O)NC(=S)Nc2ccc3c4c(cccc24)CC3)cc1OC	-2	2	12	+	12*
COc1ccccc1NC(=O)c1sc2nc(Cc3ccccc3)cc(C(F)(F)F)c2c1N	2	.	-3	+	65*
CCCc1ccc2c(C)cccc2n1	.	-7	.	.	.
Cc1ccccc1S(=O)(=O)N(C)C[C@H]1OCc2cnnn2CCCC(=O)N([C@H](C)CO)C[C@@H]1C	.	-5	.	.	.
C=CCN(CC=C)C(=S)Nc1ccc2nsnc2c1	-8	-6	52*	i	13
COc1ccc(-c2ccc(C3C(C#N)=C(N)Oc4n[nH]c(C)c43)o2)cc1 (stereo not given)	-4	-3	-63	+	?
O=C(NCc1ccccc1)[C@@H]1CCCN1C(=O)[C@H]1CCCN1C(=O)c1ccccc1C(F)(F)F	.	3	.	.	.
CCOC(=O)c1c(N)sc(=S)c2c1CCC2	-5	13	41*	+	33*
O=C1CNC(=O)/C(=C/c2ccco2)N1	-11	0	7	i	106*
COc1ccc(C(=S)Nc2ccc(C)cc2)cc1	-6	4	40*	i	2
SMILES	RBBP9 inhibitor	TCR-CD3 inh	MLLE-PAM2 inh	PABP FP inh	eIF4H FP inh
Cc1ccc(S(=O)(=O)N2CCCCC2)cc1NC(=O)CNCc1ccco1	-4	-1	2	+	83*
Cc1c(C=O)c2ccccn2c1C(=O)c1cccs1	-1	3	32	+	94*
COc1ccc(C=NNc2ccc(S(=O)(=O)Nc3ccccc3C(=O)O)cc2[N+](=O)[O-])c(OC)c1	.	.	-6	.	.
S=c1nc(-c2ccccc2)oc2c1CCCC2	-8	0	36	i	-8
O=C(c1ccc([N+](=O)[O-])cc1)N(Cc1ccccc1)c1ccccn1	-2	1	6	i	6
Cc1cc(=O)c2c(ccc3c(=O)cc(C)[nH]c32)[nH]1	.	3	.	.	.
O=C(c1ccc2nc(-c3ccco3)c(-c3ccco3)nc2c1)N1CCN(c2ccccc2)CC1	6	-5	22	+	94*
Cc1ccc(S(=O)(=O)c2cc(Nc3ccccc3)ccc2O)cc1	.	2	-3	.	.
O=C(O)C1C2C=CC3(CN(Cc4ccco4)C(=O)C13)O2 (stereo not given)	-8	7	6	i	84*
COc1ccccc1CCn1cnc(-c2ccccc2)c1CC(C)C	.	-12	.	.	.
Cc1cc2nn(-c3cccc4ccccc34)nc2cc1N	-5	4	-6	i	5
CN(C(=O)c1cccc(NC(=O)Cc2ccc(NC(=O)C3CCCN(C(=O)c4ccccc4)C3)cc2)c1)C1CC1 (stereo not given)	.	7	.	.	.
C=CCO/N=C(/C)c1ccc(Oc2cnccn2)cc1	-9	6	2	+	7.9*
CC1(C)CC2(C)OC2C2(C1)N=NC(=Nc1ccccc1)O2 (stereo not given)	.	.	-31	.	.
COc1cccc(-c2nc(=S)c3c(o2)CCCC3)c1	-5	1	45*	i	-2
COc1ccc(C(CC(=O)N2CCCC2)c2c(OC)cc(OC)c3c(-c4ccccc4)cc(=O)oc23)cc1 (stereo not given)	.	10	-1	i	87*
Cc1c(CN2CCN(c3ncc(Cc4ccccc4)cn3)CC2)c(=O)n(-c2ccccc2)n1C	.	7	.	.	.
CC1CCCCC1NC(=O)CN1C(=O)c2cccc(N)c2C1=O (stereo not given)	2	3	50*	+	106*
COCC(=O)NCC1CCN(C(=O)C(=O)c2cccs2)CC1	.	-4	.	.	.
C/C=C/C(=O)OCC(=O)Nc1ccc(SC(F)F)cc1	-1	6	29	+	+
N#CCCN(Cc1cccnc1)C(=S)NCc1ccco1	-10	3	30	i	14
CCc1nnc(NC(=O)CSc2nc3[nH]ncc3c(=O)[nH]2)s1	-6	11	-3	i	-1
CCOCCCNC(=S)N1CCC(NC(=O)c2ccco2)CC1	-6	-4	-23	+	-8
C[C@H]1[C@@H]2C[C@@]3(O[C@H](c4ccccn4)N=C3C[C@@H]1c1ccccc1)N(Cc1ccncc1)C2=O	.	-6	.	.	.
COC(=O)[C@]12C[C@H](CC(=O)N3CCCC3)C(=O)N(CCC3=CCCCC3)C1=C[C@H](COCc1ccccc1)O[C@@H]2C	.	-2	.	.	.
C#CCOCCOCCOCCNc1nc(N2CCN(C(=O)[C@H]([C@@H](C)CC)n3cc([C@@H](N)CO)nn3)CC2)nc(N2CCN(C(=O)[C@H]([C@@H](C)CC)n3cc([C@@H](N)CC(C)C)nn3)CC2)n1	-3	.	41*	?	?
Cc1nnc(-c2ccco2)c2cn(-c3cccc(Br)c3)nc12	-2	1	-68	i	64*
C#CCOc1ccccc1C(=O)NNc1ccc([N+](=O)[O-])cc1[N+](=O)[O-]	.	2	.	.	.
CCCNc1cc(=S)nc(N)[nH]1	-6	1	42*	?	?
Nc1ccn([C@@H]2O[C@H](C(=O)N[C@H](Cc3ccccc3)C(=O)N3CCN(CCO)CC3)[C@@H](O)[C@H]2O)c(=O)n1	.	0	.	.	.

Screens from PubChem.
